# Source: PubChem BioAssay (several laboratories)
# This excerpt belongs to a sample that is enriched for hits.
# UCH37 DUB inh – human UCH37 deubiquitinating enzyme inhibition; inhibition, % (test concentration not listed); purified proteasome/UCH37, Ub-AMC cleavage fluorescence; actives 0.33% (n = 330,000); Q9Y5K5; AID 588478;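 active = mean inhibition over replicate wells above about 20%, limit read from the data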;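 note: 0% = compound-free wells with enzyme and 100% = wells lacking proteasome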
# Target sequence (Q9Y5K5 whole entry, looked up): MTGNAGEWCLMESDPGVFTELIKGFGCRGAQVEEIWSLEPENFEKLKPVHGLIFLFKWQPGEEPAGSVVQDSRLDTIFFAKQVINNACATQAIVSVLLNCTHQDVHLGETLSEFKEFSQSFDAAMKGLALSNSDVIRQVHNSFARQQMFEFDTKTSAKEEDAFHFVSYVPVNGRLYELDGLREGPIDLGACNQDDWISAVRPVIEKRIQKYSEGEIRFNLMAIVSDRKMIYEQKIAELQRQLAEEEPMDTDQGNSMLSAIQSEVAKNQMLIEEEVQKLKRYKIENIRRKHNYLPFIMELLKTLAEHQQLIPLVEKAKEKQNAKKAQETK
#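 Material: Human UCH37 enzyme supplied as purified proteasome complex | Schedule: 30 min compound-proteasome preincubation then 25 min substrate reaction, room temperature | Detection: AMC fluorescence from Ub-AMC cleavage, excitation 355 nm, emission 460 nm | Benchmarks: Wells without proteasome as full block, compound-free enzyme plus substrate as uninhibited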
# CHOP inh – CHOP inhibition in unfolded protein response; inhibition, % at 10 µM; CHO-K1 CHOP-promoter luciferase, tunicamycin-induced, 15-18 h; actives 3.8% (n = 220,000);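 active = compounds that reduced the stress-induced luciferase reporter signal by more than about 70% of percent inhibition, limit read from the data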;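 note: 0% = tunicamycin plus vehicle and 100% = wells without tunicamycin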
# XBP1 UPR activ – activators of adaptive arm of unfolded protein response (XBP1). CHO-XBP1 luciferase reporter, IRE1-XBP1 UPR activation, luminescence; percent of tunicamycin response, DMSO as zero. activation, % at 20 µM. actives 0.33% (n = 330,000);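 active = versus positive control, 20 µM dose yields 30% or more activation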;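 note: 100% = tunicamycin at 10 µg/mL and 0% = DMSO only wells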
#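 assay system = CHO-XBP1 luciferase reporter cells | amount = 1000 cells/well | buffer or medium = F12 plus 10% FBS | compound dosing = single point, 20 µM final compound, 1% DMSO | incubation = 16-18 h cell attachment at 37 °C, then 6 h compound exposure | detection = Steady-Glo luminescence read | controls = tunicamycin 10 µg/mL and vehicle-only wells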
# UPR CHOP act – activators of apoptotic arm of unfolded protein response (CHOP). CHO-CHOP luciferase reporter, UPR activation, luminescence; percent of tunicamycin response over DMSO baseline. activation, % at 10 µM. actives 0.34% (n = 330,000). AID 449763;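 active = at 10 µM dose, activation of 40% or more, normalized to positive control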;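 note: 100% = tunicamycin at 10 µg/mL and 0% = DMSO alone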
#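 System: CHO CHOP reporter cells. Amount: 500 cells per well. Buffer or medium: F12 medium, 10% FBS. Compound dosing: one dose, 10 µM in 0.5% DMSO. Incubation: 6 h compound exposure at 37 °C after overnight seeding. Technique: Steady-Glo luciferase luminescence. Benchmarks: tunicamycin and DMSO controls.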
# Fh CTSL1 inh – blocks F. hepatica cathepsin L1 in PFM18AAP counter-screen. recombinant F. hepatica cathepsin L1, Z-Leu-Arg-MCA fluorescence. inhibition, % at 5.96 µM. AID 1906. actives 0.49% (n = 300,000);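 active = inhibition above the mean of all tested compounds plus 3 SD, set per screening campaign, cut at about 17% in these data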;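 note: 0% = plate median of test compound wells and 100% = 1 µM Z-Phe-Ala-diazomethylketone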
# XBP1 UPR conf – confirmation of adaptive unfolded protein response (XBP1) activators; shares compounds with XBP1 UPR activ; CHO-XBP1 IRE1-XBP1 luciferase reporter, luminescence; activation, % at 20 µM; actives 63% (n = 1,000);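 active = reporter signal at least 30% of the positive control's activation in two or more of four replicate wells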;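 note: plate controls were DMSO negative control for no effect and tunicamycin 10 µg/mL positive control for full effect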
# * marks the source's active call; other numbers are inactive results; x = no result shown.
SMILES,UCH37 DUB inh,CHOP inh,XBP1 UPR activ,UPR CHOP act,Fh CTSL1 inh,XBP1 UPR conf
O=C(CN(CCc1ccccc1)S(=O)(=O)c1ccc(Cl)cc1)NN=Cc1ccc2c(c1)OCO2,3,x,x,x,x,x
O=[N+]([O-])c1cc(-c2ccc(/C=N/c3nc4ccccn4c3-c3ccco3)o2)ccc1Cl,x,91*,101*,18,1,98*
CCn1c(SCC(=O)N2CCN(c3ccccc3)CC2)nc2c([nH]c3ccccc32)c1=O,-4,x,32*,18,0,30
COc1ccc(C=NN2CCN(Cc3ccccc3Cl)CC2)cc1,4,x,x,x,x,x
CCOC(=O)c1c(NC(=O)c2cc(C)on2)c2cc([N+](=O)[O-])ccc2n1C,-4,-5,84*,20,1,49*
CN1CCN(c2ccc(C(=O)c3cn(-c4ccc(F)c(Cl)c4)nn3)cc2)CC1,-63,-50,4,5,0,x
COC(=O)C1=C(Cn2cnc3ccccc32)NC(=O)NC1c1cc(C)ccc1C (stereo unspecified),x,34,-6,-2,1,x
Cc1cc(C)nc(NS(=O)(=O)c2ccc(NC(=O)c3cc4c(=O)n5cccc(C)c5nc4n3C)cc2)n1,-228,x,101*,10,-1,4
C#CCOCCOCCOCCNc1nc(N2CCN(C(=O)CCCCCCCCCCNC(=O)[C@H](CCCCN)n3cc(C[C@@H](C)CC)nn3)CC2)nc(N2CCN(C(=O)CCCCCCCCCCNC(=O)[C@H](CCCN=C(N)N)n3cc(C[C@@H](C)CC)nn3)CC2)n1,x,x,31*,12,3,29*
Cc1ccc(Cn2c(=N)n(CC(=O)c3ccc([N+](=O)[O-])cc3)c3ccccc32)cc1,3,9,67*,15,0,18
Cc1ccc2c(c1)C(=O)C(=O)N2Cc1ccc(C(F)(F)F)cc1,3,x,51*,2,x,46*
COc1cc2nc(N3CCN(c4cc(C)ccc4C)CC3)nc(N)c2cc1OC,-64,x,109*,36,5,62*
S=c1[nH]ncn1N=Cc1cccc(Oc2ccccc2)c1,5,x,x,x,x,x
O=C(NN=Cc1ccccn1)c1cc(-c2ccccc2)nc2ccccc12,2,x,x,x,x,x
COc1cc2c(cc1OC)[C@@H](NC(=O)c1ccc(C(F)(F)F)cc1)[C@H](OCc1ccccc1)C2,3,x,36*,1,x,18
N=C1/C(=C\c2ccc(-c3cccc(Cl)c3)o2)C(=O)N=C2SC=C(c3ccccc3)N12,7,-5,2,2,-9,x
Cc1ccc(-c2ccc(/C=N/NC(N)=S)o2)cc1,x,32,9,6,12,x
Cc1csc2nc(COC(=O)c3ccc(Cl)c([N+](=O)[O-])c3)cc(=O)n12,x,x,71*,17,x,3
O=[N+]([O-])c1ccc(O)c(C=NNc2ncnc3c2cnn3-c2ccccc2)c1,4,x,x,x,x,x
CC(C)CN=C(NS(=O)(=O)c1ccccc1)C(Cl)(Cl)Cl,1,54,47*,10,0,60*
ClC(Cl)(Cl)c1nc2ccccc2n2nncc12,x,x,31*,-1,4,22
O=C(NN=Cc1ccc2c(c1)OCO2)C(=O)Nc1ccccc1,0,x,x,x,x,x
COc1cc([N+](=O)[O-])ccc1NC(=S)NNC(=O)c1ccc2c(c1)OCO2,12,x,30*,-1,3,0
COc1ccccc1NC(CC(=O)c1ccccc1)C(=O)OCC(=O)c1ccc(C)c(C)c1 (stereo unspecified),4,3,36*,2,-1,-2
CCCn1c(Nc2nc3ccccc3n2C)nc2ccccc21,-12,18,55*,1,4,57*
SMILES,UCH37 DUB inh,CHOP inh,XBP1 UPR activ,UPR CHOP act,Fh CTSL1 inh,XBP1 UPR conf
COc1ccc(/C=C2/SC(=S)N(CCCC(=O)Nc3ccccc3C(=O)O)C2=O)cc1,5,x,-8,-4,-1,x
CN(C)CCCNC(=O)c1ccc(-c2nc(-c3ccc(Cl)cc3)cs2)cc1,-43,-65,82*,9,1,159*
COc1ccccc1C1C([N+](=O)[O-])=CC([N+](=O)[O-])=CN1C (stereo unspecified),13,43,51*,25,5,0
O=C(Nc1nnc(C2CC2)s1)c1cc(S(=O)(=O)N2CCCCC2)ccc1N1CCOCC1,3,3,-2,0,-4,x
N#Cc1cc2c(nc1SCC(=O)Nc1sc3c(c1C#N)CCC3)CCCC2,-1,-61,51*,7,-3,30*
O=C(Cc1ccccc1)NN=Cc1ccc2c(c1)OCO2,2,x,x,x,x,x
c1ccc(C2NCCn3cccc32)cc1 (stereo unspecified),3,14,49*,3,0,0
CC(C)C(=O)N(c1cc2sc(=O)oc2c2ccccc12)S(=O)(=O)c1cccs1,3,69,48*,24,5,49*
Cn1c(SCC(=O)Nc2ccccc2)nc2c([nH]c3ccccc32)c1=O,3,11,24,-1,-5,x
CCN1C(=O)C(CC(=O)Nc2cccc(C(C)=O)c2)SC1=Nc1ccccn1 (stereo unspecified),1,x,x,x,x,x
O=C1c2cccc3cc(Br)cc(c23)C(=O)N1Nc1ccc(Br)cc1,5,38,40*,22,1,33*
CC1=NNC(=O)C1CCC(=O)NN=Cc1cccc(Cl)c1 (stereo unspecified),1,x,x,x,x,x
CCOc1cccc2sc(N(CCCN(C)C)C(=O)c3ccc(S(=O)(=O)N(CC)Cc4ccccc4)cc3)nc12,1,x,43*,9,0,12
CC(=N/N=C1/NC(=O)CC(C(=O)Nc2ccccc2)S1)c1cccs1 (stereo unspecified),7,x,x,x,x,x
N#Cc1c(-c2ccc3c(c2)OCO3)ccn2nc(-c3cccc(C(F)(F)F)c3)nc12,-374,51,53*,14,0,50*
Cc1cc(-n2c(SCC(=O)Nc3ccc(Br)cc3)nc3n[nH]c(C)c3c2=N)ccc1Cl,-42,x,36*,5,0,20
O=C(COc1ccc2ccc(=O)oc2c1)Nc1c(Cl)cccc1C(F)(F)F,-26,x,31*,-2,-1,-2
COc1ccc(N2C(=O)C(Cl)=C(N3CCCC3)C2=O)cc1,3,22,-1,2,2,x
O=C(Oc1ccc2c(c1)OCO2)c1cc2c(s1)CCC2,3,x,37*,35,-2,9
COc1ccc(S(=O)(=O)N2c3cc(Cl)ccc3Oc3nc4ccccc4nc32)cc1,4,x,39*,2,2,31*
O=C(CSc1nc(C2CC2)nc2ccccc12)N1CCCCC1,3,x,-2,2,2,x
CC(=NCC1CCCO1)C1=C(O)CC(C)(C)CC1=O (stereo unspecified),1,9,-2,2,0,x
NCC(=NO)c1ccc(Cl)cc1Cl,1,x,x,x,x,x
